The term logP denotes the decadic logarithm of the partition coefficient of the neutral form, usually between octanol and water. In general, EC50 refers to the concentration needed to bring the measured effect to its halfway point.

Molecules are shown by their SMILES.

A short description of data set [1]: Octanol-water partition coefficient, log P of the compound. In kind it is physicochemical.
Data set [2] has as its target T1, GABA-A receptor; GABA-A site (alpha1/beta2 interface) (Homo sapiens) (UniProt P14867+P47870). As to the kind of experiment: Modulation of GABA Aalpha1beta2 receptor expressed in Xenopus laevis oocytes assessed as potentiation of GABA-induced chloride current at holding potential -70 mV at 30 uM by two-microelectrode voltage clamp technique relative to GABA. In kind it is cell-based. Particulars: Oocyte. Summed up: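 Single-concentration screen at 30 μM on α1β2 receptors (cRNA 1:1) in Xenopus oocytes. Enhancement was (I(GABA+compound)/IGABA)−1. DMSO was matched in control and test solutions, maximum 0.3% in the bath.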

Data set [3] concerns the target T2, GABA-A receptor; GABA-A site (alpha1/beta2 interface) (Homo sapiens, UniProt P14867+P47870).
T2 sequence (P14867 whole entry): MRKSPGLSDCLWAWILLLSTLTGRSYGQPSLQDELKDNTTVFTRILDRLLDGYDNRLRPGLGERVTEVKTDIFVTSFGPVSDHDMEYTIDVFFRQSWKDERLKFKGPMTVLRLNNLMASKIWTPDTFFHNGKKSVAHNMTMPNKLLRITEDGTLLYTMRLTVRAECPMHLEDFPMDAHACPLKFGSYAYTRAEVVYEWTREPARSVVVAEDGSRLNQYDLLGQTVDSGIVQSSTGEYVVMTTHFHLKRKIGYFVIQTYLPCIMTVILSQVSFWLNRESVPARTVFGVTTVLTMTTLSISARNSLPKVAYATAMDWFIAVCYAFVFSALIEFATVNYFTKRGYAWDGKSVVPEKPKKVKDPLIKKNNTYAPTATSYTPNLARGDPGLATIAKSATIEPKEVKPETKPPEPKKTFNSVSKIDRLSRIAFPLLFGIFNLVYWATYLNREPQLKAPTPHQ
T2 sequence (P47870 whole entry): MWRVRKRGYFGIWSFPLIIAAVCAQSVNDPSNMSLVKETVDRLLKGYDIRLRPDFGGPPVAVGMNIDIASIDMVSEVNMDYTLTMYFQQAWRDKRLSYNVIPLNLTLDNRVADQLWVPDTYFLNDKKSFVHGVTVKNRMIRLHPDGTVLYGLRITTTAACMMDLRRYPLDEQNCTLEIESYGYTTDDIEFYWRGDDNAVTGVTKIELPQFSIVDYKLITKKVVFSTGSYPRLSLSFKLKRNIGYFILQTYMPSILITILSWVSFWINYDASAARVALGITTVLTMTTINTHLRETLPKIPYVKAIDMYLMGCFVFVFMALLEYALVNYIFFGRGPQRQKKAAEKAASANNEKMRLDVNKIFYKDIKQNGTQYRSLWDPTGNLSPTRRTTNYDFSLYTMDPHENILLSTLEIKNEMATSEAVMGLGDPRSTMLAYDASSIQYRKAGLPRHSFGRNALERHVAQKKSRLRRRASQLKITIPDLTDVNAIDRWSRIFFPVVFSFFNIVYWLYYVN
As to the kind of experiment: Modulation of GABA Aalpha1beta2 receptor expressed in Xenopus laevis oocytes assessed as potentiation of GABA-induced chloride current at holding potential -70 mV by two-microelectrode voltage clamp technique. In kind it is cell-based, Oocyte. Summed up:
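Stage V–VI Xenopus oocytes, defolliculated with 2 mg/mL collagenase, injected with α(1, 2, 3 or 5) and β2 cRNAs mixed 1:1, then kept at 18 °C in ND96 (pH 7.4). Enhancement = I(GABA+compound)/IGABA − 1. Curves were Hill-fitted for EC50. Bath DMSO was at most 0.3%, matched in controls.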

Data set [4] deals with T1, GABA-A receptor; GABA-A site (alpha1/beta2 interface) (Homo sapiens). As to the kind of experiment: Modulation of GABA Aalpha1beta2 receptor expressed in Xenopus laevis oocytes assessed as potentiation of GABA-induced chloride current at holding potential -70 mV by two-microelectrode voltage clamp technique relative to GABA. The data set is classed as cell-based. The conditions noted are these: Oocyte. Summed up:
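Oocytes were injected with α1, α2, α3 or α5 plus β2 cRNA at a 1:1 ratio and stored at 18 °C in ND96, pH 7.4. Enhancement was (I(GABA+compound)/IGABA)−1, and concentration-response data were Hill-fitted for EC50 and nH. Matched DMSO was ≤0.3%.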

Turning to `C=CCc1ccc(O)c(-c2ccc(OCCCCC)c(CC=C)c2)c1`, the logP in data set [1] (read-out: logP) was 7.27. Moreover, the Activity in data set [2] stood at 28%.
Consider `C=CCc1cc(-c2ccc(OC)c(CC=C)c2)c(O)c(N(C)C)c1`, for which, in data set [1] (read-out: logP), the logP was found to be 5.38. Moreover, the EC50 in data set [3] is 18.5 µM. Moreover, the Activity in data set [2] is 215%. In data set [4], the Smax was 326%.
Taken in the same sequence, the figures for `C=CCc1cccc(-c2cccc(CC=C)c2O)c1O` were 5.09, 35.2 µM, 53% and 148%.
As for `C=CCc1ccc(OCCCCC)c(-c2ccc(OCCCCC)c(CC=C)c2)c1`, the logP in data set [1] is recorded as 9.37. Besides, the Activity in data set [2] was found to be 1%.
In the case of `C=CCc1ccc(OCC)c(-c2ccc(OCC)c(CC=C)c2)c1`, in data set [1] (read-out: logP), the logP was 6.37. The Activity in data set [2] was 14%.
For `C=CCc1ccc(OCCC)c(-c2ccc(O)c(CC=C)c2)c1`, the logP in data set [1] (read-out: logP) was 6.38. The concentration giving a half-maximal response (EC50) in data set [3] came to 14.8 µM. Moreover, the Activity in data set [2] is 93%. Also, the Smax in data set [4] was determined as 145%.
Taken in the same sequence, the figures for `C=CCc1cc(N)c(O)c(-c2ccc(OC)c(CC=C)c2)c1` were 4.79, 12.4 µM, 2180% and 2710%.
With `C=CCc1ccc(OCCC)c(-c2ccc(OCCC)c(CC=C)c2)c1`, the logP in data set [1] (read-out: logP) worked out at 7.6. Also, in data set [2], the Activity turned out to be 22%.
In the same order, the values of `C=CCc1ccc(OCCCCC)c(-c2ccc(O)c(CC=C)c2)c1` are 7.27 and 13%.
With `C=CCc1cc(-c2ccc(OC)c(CC=C)c2)c(O)c(N(CC)CC)c1`, the logP in data set [1] (read-out: logP) came out at 6.06. Also, the Activity in data set [2] is 7%.
`C=CCc1cc(-c2ccc(O)c(CC=C)c2)ccc1O`: in data set [1] (read-out: logP), the logP was determined as 5.16. The EC50 in data set [3] worked out at 23.7 µM. Besides, the Activity in data set [2] stood at 73%. For the same molecule, the Smax in data set [4] was 110%.
Consider `C=CCc1cc(NC)c(O)c(-c2ccc(OC)c(CC=C)c2)c1`, for which the logP in data set [1] (read-out: logP) turned out to be 5.11. Moreover, the EC50 in data set [3] was found to be 9.3 µM. Further, the Activity in data set [2] is 1840%. Besides, in data set [4], the Smax is 2030%.
Consider `C=CCc1ccc(O)c(-c2ccc(OC)c(/C=C\C)c2)c1`, for which the logP in data set [1] (read-out: logP) amounted to 5.45. Moreover, the EC50 in data set [3] came out at 19.7 µM. For the same molecule, the Activity in data set [2] amounted to 605%. The Smax in data set [4] is 1000%.
In the case of `COc1ccc(-c2cc(CCO)ccc2O)cc1CCO`, the logP in data set [1] (read-out: logP) was found to be 2.72. For the same molecule, in data set [3], the EC50 is 105 µM. Further, in data set [2], the Activity is 15%. The Smax in data set [4] came out at 177%.
Taken in the same sequence, the figures for `C=CCc1ccc(OCC)c(-c2ccc(O)c(CC=C)c2)c1` were 5.77, 14.3 µM, 1080% and 1400%.
As to `C=CCc1ccc(O)c(-c2ccc(OC)c(CC(C)Br)c2)c1` (stereo unspecified), the logP in data set [1] (read-out: logP) was 5.99. For the same molecule, in data set [3], the EC50 worked out at 16.9 µM. For the same molecule, the Activity in data set [2] was found to be 589%. The Smax in data set [4] is 952%.
In the same order, the values of `C=CCc1cc(-c2ccc(OC)c(CC=C)c2)c(O)c([N+](=O)[O-])c1` are 5.4, 25 µM, 120% and 227%.
For `C=CCc1ccc(OC)c(-c2ccc(OC)c(CC=C)c2)c1`, the logP in data set [1] (read-out: logP) was 5.69. Also, the half-maximal effective concentration (EC50) in data set [3] is 42.1 µM. Also, the Activity in data set [2] was determined as 110%. Also, the Smax in data set [4] came to 368%.
Taken in the same sequence, the figures for `CCCc1ccc(O)c(-c2ccc(OC)c(CCC)c2)c1` were 6.01, 12.7 µM, 1060% and 1440%.
Taken in the same sequence, the figures for `COc1ccc(-c2cc(CC(C)O)ccc2O)cc1CC(C)O` (stereo unspecified) were 3.64, 34.2 µM, 68% and 161%.
Taken in the same sequence, the figures for `C=CCc1ccc(O)c(-c2ccc(OC)c(CC=C)c2)c1` [METHYLHONOKIOL] were 5.43, 27.2 µM, 822% and 1530%.
As to `C=CCc1ccc(O)c(-c2cc(CC=C)ccc2OC)c1`, the logP in data set [1] (read-out: logP) was 5.43. Also, in data set [3], the EC50 was 54.3 µM. For the same molecule, the Activity in data set [2] is 687%. In addition, the Smax in data set [4] was 2800%.
Taken in the same sequence, the figures for `C=CCc1cc(NCC)c(O)c(-c2ccc(OC)c(CC=C)c2)c1` were 5.45, 7.7 µM, 2140% and 2290%.
For the molecule `C=CCc1ccc(OC2CC2)c(-c2ccc(OCCC)c(CC=C)c2)c1`, the logP in data set [1] (read-out: logP) came out at 6.38. For the same molecule, in data set [3], the 50% effective concentration (EC50) turned out to be 22 µM. Moreover, in data set [2], the Activity was found to be 339%. Further, the Smax in data set [4] is 608%.
For the molecule `CCCCC=CCc1ccc(O)c(-c2ccc(OC)c(CC=CCCCC)c2)c1` (mixture of isomers), the logP in data set [1] (read-out: logP) is 8.36. The EC50 in data set [3] was 2 µM. Moreover, the Activity in data set [2] was -2%.
Take `C=CCc1cc(-c2cc(CC(C)Br)ccc2O)ccc1OC` (stereo unspecified): the logP in data set [1] (read-out: logP) amounted to 5.99. The EC50 in data set [3] stood at 8.4 µM. In addition, the Activity in data set [2] was found to be 1230%. The Smax in data set [4] is 1340%.
In the same order, the values of `C=CCc1ccc(O)c(-c2cc(CC=C)ccc2O)c1` [MAGNOLOL] are 5.16, 36.8 µM, 357% and 963%.
In the same order, the values of `C=CCc1ccc(O)c(-c2ccc(OCC)c(CC=C)c2)c1` are 5.77, 59.9 µM, 345% and 865%.
`COc1ccc(-c2cc(CC(O)CO)ccc2O)cc1CC(O)CO` (stereo unspecified): the logP in data set [1] (read-out: logP) was found to be 1.57. Further, the Activity in data set [2] was 4%.

(Values after ChEMBL document CHEMBL1811845, “Modulation of GABAA-receptors by honokiol and derivatives: subtype selectivity and structure-activity relationship” (J Med Chem, 2011).)
